In paper PMC4629212 (Acta Pharmaceutica Sinica. B, 2015):

Key:
[1] = system: HepG-2 cells; assay: MTT assay of HepG-2 cell viability; assay type: cell-based, human; conditions: for Inhibition ratios for HepG-2 cell viability: 10 μmol/L compound, 48 h, mean of three independent experiments; for Effect on HepG-2 cell viability (in words): 10 μmol/L
In short: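 HepG-2 cells were kept at 37 °C under 5% CO2 and seeded at 5×10^3 cells/well. After 12 h, test compound was added at 10 µmol/L for 48 h. Viability was read by MTT conversion to purple formazan, and the inhibition rate was calculated against untreated cells set as 100%.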

[2] = biological target: T1, AChE (Electrophorus electricus, UniProt O42275); assay: biochemical; parameters: species or system Electric Eel; conditions: for inhibition at 50 µM: 0.25 h, read-out: Inhibition ratios for AChE
T1 sequence (O42275 24-633): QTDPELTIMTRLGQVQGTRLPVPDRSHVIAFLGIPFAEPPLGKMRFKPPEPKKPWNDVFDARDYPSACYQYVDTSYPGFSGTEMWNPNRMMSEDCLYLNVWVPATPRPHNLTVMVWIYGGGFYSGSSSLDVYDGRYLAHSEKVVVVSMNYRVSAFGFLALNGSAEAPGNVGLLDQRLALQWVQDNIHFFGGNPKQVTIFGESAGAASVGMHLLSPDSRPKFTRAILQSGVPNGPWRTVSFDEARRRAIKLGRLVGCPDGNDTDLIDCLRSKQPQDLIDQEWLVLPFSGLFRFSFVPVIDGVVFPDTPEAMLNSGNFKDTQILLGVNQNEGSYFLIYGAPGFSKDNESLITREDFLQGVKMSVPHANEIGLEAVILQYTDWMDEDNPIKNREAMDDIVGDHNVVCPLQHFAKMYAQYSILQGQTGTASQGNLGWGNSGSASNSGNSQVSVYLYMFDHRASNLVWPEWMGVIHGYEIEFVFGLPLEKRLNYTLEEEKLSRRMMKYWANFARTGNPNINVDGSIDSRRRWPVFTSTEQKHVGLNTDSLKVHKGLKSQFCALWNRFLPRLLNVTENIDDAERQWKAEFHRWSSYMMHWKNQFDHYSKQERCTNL

[3] = biological target: BChE (Equus caballus, UniProt P81908); assay: BChE inhibition, modified Ellman method; assay type: biochemical, equine; conditions: for inhibition at 50 µM: 0.25 h, read-out: Inhibition ratios for BChE
Chain of BChE (P81908 whole entry): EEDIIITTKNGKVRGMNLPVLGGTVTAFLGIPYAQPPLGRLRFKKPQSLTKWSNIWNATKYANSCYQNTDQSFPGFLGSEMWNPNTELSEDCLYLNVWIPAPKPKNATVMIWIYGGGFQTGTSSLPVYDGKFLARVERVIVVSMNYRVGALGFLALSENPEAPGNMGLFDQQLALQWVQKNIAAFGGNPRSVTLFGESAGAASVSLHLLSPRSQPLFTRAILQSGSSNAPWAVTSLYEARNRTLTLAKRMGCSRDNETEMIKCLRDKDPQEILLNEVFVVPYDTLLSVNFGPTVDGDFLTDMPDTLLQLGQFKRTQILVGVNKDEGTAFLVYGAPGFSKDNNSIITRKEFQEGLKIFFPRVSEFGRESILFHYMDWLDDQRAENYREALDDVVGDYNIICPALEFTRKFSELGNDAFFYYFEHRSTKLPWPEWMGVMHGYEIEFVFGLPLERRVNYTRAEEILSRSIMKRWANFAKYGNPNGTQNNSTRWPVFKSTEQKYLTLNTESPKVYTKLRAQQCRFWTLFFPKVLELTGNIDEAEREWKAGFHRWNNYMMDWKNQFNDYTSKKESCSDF

[4] = Metal-chelating study by UV-Vis spectrometry; assay type: physicochemical
In short: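 Test compound (20 μmol/L final) was incubated in water for 30 min at room temperature, alone or with CuSO4, FeCl3 or ZnCl2 (each 20 μmol/L final). UV-Vis absorption spectra were then recorded from 200 to 500 nm.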

[5] = biological target: T1, AChE; assay: Kinetic characterization of AChE inhibition; assay type: biochemical, Electric Eel; conditions: Lineweaver–Burk plots
In short: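 Acetylthiocholine hydrolysis by AChE was measured at six substrate concentrations in 0.1 mol/L KH2PO4/K2HPO4 buffer, pH 8.0, with DTNB. Test compound was pre-incubated with the enzyme for 15 min at 37 °C before substrate was added. Absorbance was read at 412 nm, and a parallel no-inhibitor control was run.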

Row | Compound | Inhibition ratios for HepG-2 cell viability [1] [%] | inhibition at 50 µM [2] [%] | inhibition at 50 µM [3] [%] | IC50 [2] [µM] | IC50 [3] [µM] | also measured
1 | CCCCNC(=O)COc1cc(O)c2c(=O)c(-c3ccc(O)cc3)coc2c1 [Compound 4a, N-butyl-2-(5-hydroxy-3-(4-hydroxyphenyl)-4-oxo-4H-chromen-7-yloxy)acetamide] | 6.40 | 7.88 ± 3.58 | 1.19 ± 0.59 | – | – | –
2 | CN(C)CCNC(=O)COc1cc(O)c2c(=O)c(-c3ccc(O)cc3)coc2c1.Cl [Compound 4b, N-(2-(dimethylamino)ethyl)-2-(5-hydroxy-3-(4-hydroxyphenyl)-4-oxo-4H-chromen-7-yloxy)acetamide hydrochloride] | 1.53 | 90.4 ± 1.23 | 26.1 ± 2.52 | 2.75 ± 0.28 | > 50 | Metal-chelating ability (overall) [4]: potent metal-chelating ability; Chelation of Cu^2+ (UV-Vis spectrum change) ([4]; 20 μmol/L compound, 20 μmol/L Cu^2+, in water): poor chelating ability; Effect on HepG-2 cell viability (in words) [1]: no obvious effect on cell viability; Inhibition type of AChE [5]: mixed-type inhibition
3 | Cl.NCCCNC(=O)COc1cc(O)c2c(=O)c(-c3ccc(O)cc3)coc2c1 [Compound 4c, N-(3-aminopropyl)-2-(5-hydroxy-3-(4-hydroxyphenyl)-4-oxo-4H-chromen-7-yloxy)acetamide hydrochloride] | 14.57 | 37 ± 2.07 | 13.8 ± 1.05 | – | – | –
4 | Cl.NCCCCNC(=O)COc1cc(O)c2c(=O)c(-c3ccc(O)cc3)coc2c1 [Compound 4d, N-(4-aminobutyl)-2-(5-hydroxy-3-(4-hydroxyphenyl)-4-oxo-4H-chromen-7-yloxy)acetamide hydrochloride] | 1.17 | 34.5 ± 2.76 | 9.02 ± 0.23 | – | – | –
5 | Cl.O=C(COc1cc(O)c2c(=O)c(-c3ccc(O)cc3)coc2c1)NCCCCN1CCNCC1 [Compound 4e, 2-(5-hydroxy-3-(4-hydroxyphenyl)-4-oxo-4H-chromen-7-yloxy)-N-(4-(piperazin-1-yl)butyl)acetamide hydrochloride] | 8.51 | 19.3 ± 1.87 | 11.7 ± 0.82 | – | – | –
6 | Cl.NCCCNCCCNC(=O)COc1cc(O)c2c(=O)c(-c3ccc(O)cc3)coc2c1 [Compound 4f, N-(3-(3-aminopropylamino)propyl)-2-(5-hydroxy-3-(4-hydroxyphenyl)-4-oxo-4H-chromen-7-yloxy)acetamide hydrochloride] | 11.74 | 10.2 ± 0.44 | 9.52 ± 1.48 | – | – | –
7 | Cl.NCCCNCCCCNC(=O)COc1cc(O)c2c(=O)c(-c3ccc(O)cc3)coc2c1 [Compound 4g, N-(4-(3-aminopropylamino)butyl)-2-(5-hydroxy-3-(4-hydroxyphenyl)-4-oxo-4H-chromen-7-yloxy)acetamide hydrochloride] | 16.72 | 16.5 ± 1.36 | 17.9 ± 2.83 | – | – | –
8 | Cl.NCCCCNCCCCNC(=O)COc1cc(O)c2c(=O)c(-c3ccc(O)cc3)coc2c1 [Compound 4h, N-(4-(4-aminobutylamino)butyl)-2-(5-hydroxy-3-(4-hydroxyphenyl)-4-oxo-4H-chromen-7-yloxy)acetamide hydrochloride] | 16.30 | 51 ± 0.55 | 39.2 | 46.6 ± 3.87 | > 50 | Effect on HepG-2 cell viability (in words) [1]: no obvious effect on cell viability; Inhibition ratios for BChE ([3]; 50 μmol/L compound, mean±SEM of two experiments, BChE from equine serum): 39.20±5.64%
9 | O=c1c(-c2ccc(O)cc2)coc2cc(O)cc(O)c12 [Genistein, reference compound] | – | – | – | > 100 | > 100 | inhibition at 100 µM ([2]; read-out: Inhibition of AChE activity): < 50%
10 | Nc1c2c(nc3ccccc13)CCCC2 [Tacrine, reference compound] | 57.35 | – | – | – | – | –
